Experimental data: ChEMBL document CHEMBL4190276, “Design, synthesis and evaluation of coumarin-pargyline hybrids as novel dual inhibitors of monoamine oxidases and amyloid-β aggregation for the treatment of Alzheimer's disease” (Eur J Med Chem, 2017); call rule not given here

Assays:
[1] = molecular target: T1, Amine oxidase [flavin-containing] B (Homo sapiens, UniProt P27338); assay: Inhibition of recombinant human MAO-B using p-tyramine as substrate preincubated for 15 mins followed by substrate addition measured after 20 mins by amplex red reagent based fluorescence assay
T1 sequence (P27338 whole entry): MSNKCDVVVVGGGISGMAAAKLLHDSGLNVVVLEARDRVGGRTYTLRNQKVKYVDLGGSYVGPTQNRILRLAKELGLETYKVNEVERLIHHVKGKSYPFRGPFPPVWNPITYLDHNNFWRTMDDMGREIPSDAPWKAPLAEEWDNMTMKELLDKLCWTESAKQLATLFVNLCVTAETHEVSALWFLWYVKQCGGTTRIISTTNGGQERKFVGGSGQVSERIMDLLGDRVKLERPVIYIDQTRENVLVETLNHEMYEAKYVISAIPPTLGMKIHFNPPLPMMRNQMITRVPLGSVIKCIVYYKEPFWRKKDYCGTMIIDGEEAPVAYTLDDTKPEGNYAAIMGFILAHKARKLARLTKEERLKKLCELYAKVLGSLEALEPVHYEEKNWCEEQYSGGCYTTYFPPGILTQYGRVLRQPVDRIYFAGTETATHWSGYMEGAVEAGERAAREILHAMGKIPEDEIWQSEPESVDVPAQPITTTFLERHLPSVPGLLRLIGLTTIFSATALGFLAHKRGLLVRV

[2] = molecular target: T2, Amine oxidase [flavin-containing] A (Homo sapiens, UniProt P21397); assay: Inhibition of recombinant human MAO-A using p-tyramine as substrate preincubated for 15 mins followed by substrate addition measured after 20 mins by amplex red reagent based fluorescence assay
T2 sequence (P21397 whole entry): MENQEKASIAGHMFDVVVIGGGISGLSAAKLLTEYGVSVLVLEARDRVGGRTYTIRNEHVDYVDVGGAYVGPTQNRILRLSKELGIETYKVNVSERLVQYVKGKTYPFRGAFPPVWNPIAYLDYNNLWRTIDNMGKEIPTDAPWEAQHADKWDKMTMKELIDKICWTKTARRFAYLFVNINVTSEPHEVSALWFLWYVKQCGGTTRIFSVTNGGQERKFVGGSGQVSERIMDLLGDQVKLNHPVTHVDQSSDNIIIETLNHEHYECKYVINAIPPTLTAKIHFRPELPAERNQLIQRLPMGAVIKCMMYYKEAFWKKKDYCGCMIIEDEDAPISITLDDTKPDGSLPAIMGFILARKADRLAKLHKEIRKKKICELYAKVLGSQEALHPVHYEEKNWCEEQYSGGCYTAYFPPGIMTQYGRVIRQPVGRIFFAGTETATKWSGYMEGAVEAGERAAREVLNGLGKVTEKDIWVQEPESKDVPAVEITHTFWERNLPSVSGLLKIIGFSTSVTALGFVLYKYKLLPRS

[3] = species on record: Homo sapiens; assay: Selectivity index, ratio of IC50 for recombinant human MAO-A to IC50 for recombinant human MAO-B
Method in brief: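 Commercial human MAO-A (1.1 μg protein) and MAO-B (7.5 μg protein) adjusted to equal velocity (165 pmol p-tyramine/min). Compounds from 10 mM DMSO stock diluted in 0.05 M potassium phosphate, pH 7.4. Preincubated with enzyme 15 min at 37 °C in the dark; 200 μM Amplex Red, 2 U/mL HRP, 2 mM p-tyramine added for 20 min at 37 °C.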

[4] = Permeability of the compound in PBS/EtOH at […] after 16 hrs by PAMPA; assay type: ADME; settings: read-out: Peff
[5] = molecular target: Amyloid-beta precursor protein (Homo sapiens) (UniProt P05067); assay: Inhibition of self-induced Amyloid beta (1 to 42) (unknown origin) aggregation at 25 uM after 48 hrs by thioflavin T-based fluorometric assay relative to control
Amyloid-beta precursor protein (Homo sapiens), sequence (P05067 whole entry): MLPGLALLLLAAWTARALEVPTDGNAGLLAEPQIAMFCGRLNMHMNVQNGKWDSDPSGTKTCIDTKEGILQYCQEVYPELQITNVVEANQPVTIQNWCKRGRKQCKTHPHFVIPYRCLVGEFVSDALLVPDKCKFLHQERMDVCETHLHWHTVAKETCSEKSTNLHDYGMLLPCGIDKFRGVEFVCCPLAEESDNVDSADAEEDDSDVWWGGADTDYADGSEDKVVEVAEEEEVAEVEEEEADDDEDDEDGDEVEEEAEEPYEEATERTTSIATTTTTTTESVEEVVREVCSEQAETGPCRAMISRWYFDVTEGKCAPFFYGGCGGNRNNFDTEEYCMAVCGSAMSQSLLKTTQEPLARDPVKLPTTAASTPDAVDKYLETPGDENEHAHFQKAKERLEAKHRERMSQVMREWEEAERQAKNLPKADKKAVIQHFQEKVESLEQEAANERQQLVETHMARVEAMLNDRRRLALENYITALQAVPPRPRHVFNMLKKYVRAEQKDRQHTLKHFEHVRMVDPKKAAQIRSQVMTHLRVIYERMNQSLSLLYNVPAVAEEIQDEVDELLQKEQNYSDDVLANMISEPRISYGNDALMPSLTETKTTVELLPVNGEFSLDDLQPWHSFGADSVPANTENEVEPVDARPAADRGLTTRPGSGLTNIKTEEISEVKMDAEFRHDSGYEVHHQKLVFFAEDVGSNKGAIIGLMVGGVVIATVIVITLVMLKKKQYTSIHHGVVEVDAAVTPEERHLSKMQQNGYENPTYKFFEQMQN
Method in brief: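 Aβ1-42 stock (2000 μM in 1% ammonium hydroxide) diluted in 50 mM phosphate pH 7.4. Peptide (final 25 μM) incubated with or without compound (25 μM) at 37 °C for 48 h. Then diluted in 50 mM glycine-NaOH pH 8.0 containing 5 μM thioflavin T, read after 5 min (ex 446/em 490 nm). Inhibition = (1 − IFi/IFc) × 100 after blank subtraction. Mean ± SD of three independent experiments.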

[6] = system: Mus musculus; assay: Acute toxicity in Kunming mouse assessed as effect on serum ALT level at 2.4 mmol/kg, po administered as single dose via gavage measured continuously for first 4 hrs, intermittently for next 24 hrs and occasionally thereafter for 14 days; assay type: organism-based; settings: in vivo
Method in brief: (§1)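 Male KM mice (18–20 g), fasted overnight, given one oral 2.4 mmol/kg dose suspended in 0.5% CMC-Na. On day 14, orbital blood was collected before decapitation and serum AST and ALT activities measured against a control group. Mean ± SD of three independent experiments.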

[7] = system: Mus musculus; assay: Nephrotoxicity in Kunming mouse at 2.4 mmol/kg, po administered as single dose via gavage measured continuously for first 4 hrs, intermittently for next 24 hrs and occasionally thereafter for 14 days […]; assay type: toxicity, organism-based; settings: in vivo
Method in brief: (§2)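 Male KM mice (18–20 g) received a single oral 2.4 mmol/kg dose in 0.5% CMC-Na suspension after an overnight fast. All animals were sacrificed on day 14 after dosing, and heart, liver and kidneys were examined macroscopically for damage.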

[8] = system: Mus musculus; assay: Acute toxicity in Kunming mouse assessed as abnormal change in water consumption at 2.4 mmol/kg, po administered as single dose via gavage measured continuously for first 4 hrs, intermittently for next 24 hrs and occasionally thereafter for 14 days; assay type: organism-based; settings: in vivo
Method in brief: (§3)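 Male KM mice (22 days old, 18–20 g), 15 in total, randomly split into 3 groups of 5. Kept on a 12 h light/dark cycle at 20-22 °C and 60-70% humidity, fasted overnight with free water. Single oral dose of 2.4 mmol/kg suspended in 0.5% CMC-Na. Mortality, behaviour, water and food intake, and body weight followed over 14 days.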

[9] = system: Mus musculus; assay: Cardiotoxicity in Kunming mouse at 2.4 mmol/kg, po administered as single dose via gavage measured continuously for first 4 hrs, intermittently for next 24 hrs and occasionally thereafter for 14 days by […]; assay type: toxicity, organism-based; settings: in vivo; method in brief: as §2
[10] = system: Mus musculus; assay: Acute toxicity in Kunming mouse assessed as mortality at 2.4 mmol/kg, po administered as single dose via gavage measured continuously for first 4 hrs, intermittently for next 24 hrs and occasionally thereafter for 14 days; assay type: organism-based; settings: in vivo; method in brief: as §3
[11] = system: Mus musculus; assay: Acute toxicity in Kunming mouse assessed as abnormal change in body weight at 2.4 mmol/kg, po administered as single dose via gavage measured continuously for first 4 hrs, intermittently for next 24 hrs and occasionally thereafter for 14 days; assay type: organism-based; settings: in vivo; method in brief: as §3
[12] = molecular target: T1, Amine oxidase [flavin-containing] B; assay: Irreversible inhibition of recombinant human MAO-B at 30 nM using p-tyramine as substrate preincubated for 15 to 60 mins followed by substrate addition and subsequent two-fold enzyme dilution measured after 15 mins by amplex red reagent based fluorescence assay; settings: 0.25 h, 0.03 µM
[13] = system: PC-12; assay: Cytotoxicity against rat PC12 cells assessed as reduction in cell viability up to 100 uM after 24 hrs by MTT assay; assay type: cell-based; settings: pc-12, 24 h
Method in brief: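 PC12 cells grown at 37 °C, 5% CO2 in DMEM with 10% bovine calf serum and penicillin/streptomycin; seeded 10,000 cells/well, switched to serum-free medium, then exposed to compound (0–100 μM) for 24 h. MTT added for 4 h at 37 °C, formazan dissolved in DMSO, absorbance read at 570 nm (reference 630 nm). Mean ± SD of three independent experiments.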

[14] = system: Mus musculus; assay: Acute toxicity in Kunming mouse assessed as abnormal change in food consumption at 2.4 mmol/kg, po administered as single dose via gavage measured continuously for first 4 hrs, intermittently for next 24 hrs and occasionally thereafter for 14 days; assay type: organism-based; settings: in vivo; method in brief: as §3
[15] = system: Mus musculus; assay: Acute toxicity in Kunming mouse assessed as effect on serum AST level at 2.4 mmol/kg, po administered as single dose via gavage measured continuously for first 4 hrs, intermittently for next 24 hrs and occasionally thereafter for 14 days; assay type: organism-based; settings: in vivo; method in brief: as §1
[16] = system: Mus musculus; assay: Hepatotoxicity in Kunming mouse at 2.4 mmol/kg, po administered as single dose via gavage measured continuously for first 4 hrs, intermittently for next 24 hrs and occasionally thereafter for 14 days by […]; assay type: toxicity, organism-based; settings: in vivo; method in brief: as §2

| SMILES | IC50 [1] [µM] | IC50 [2] [µM] | Ratio IC50 [3] | other results |
| --- | --- | --- | --- | --- |
| C#CCN(CCCOc1ccc2ccc(=O)oc2c1)Cc1ccc(F)c(F)c1 | 4.86 | 49.2 | 10.1 |  |
| CCn1cc(C(=O)O)c(=O)c2cc(F)c(N3CCNC(C)C3)c(F)c21 (configuration not stated) [LOMEFLOXACIN] |  |  |  | Papp at 16 h [4]: 1.05 ×10⁻⁶ cm/s |
| C#CCN(CCCCOc1ccc2ccc(=O)oc2c1)Cc1ccc(F)c(F)c1 | 2.37 | 93.2 | 39.4 | inhibition [5]: 30.6% |
| C#CCN(CCOc1ccc2ccc(=O)oc2c1)Cc1ccc(C)cc1 | 5.64 | 56.4 | 10 |  |
| C#CCN(CCCCOc1ccc2ccc(=O)oc2c1)Cc1ccc(OC)cc1 | 1.13 | 54.5 | 48.2 | inhibition [5]: 49.1% |
| C#CCN(CCCCOc1ccc2ccc(=O)oc2c1)Cc1ccc(C)cc1 | 1.68 | 94.5 | 56.4 | inhibition [5]: 50% |
| C#CCN(CCCOc1ccc2ccc(=O)oc2c1)Cc1ccccc1 | 3.74 | 38.6 | 10.3 |  |
| C#CCN(CCCCOc1ccc2ccc(=O)oc2c1)Cc1ccccc1 | 0.978 | 89.3 | 91.4 |  |
| C#CCN(C)CCCCOc1ccc2ccc(=O)oc2c1 | 0.027 | 3.28 | 121 | Activity [6]: Non-Toxic; Activity [7]: Non-Toxic; Activity [8]: Non-Toxic; Activity [9]: Non-Toxic; Activity [10]: Non-Toxic; Activity [11]: Non-Toxic; inhibition (INH) [12]: Active; Activity [13]: Non-Toxic; Activity [14]: Non-Toxic; Activity [15]: Non-Toxic; Papp at 16 h [4]: 8.92 ×10⁻⁶ cm/s; inhibition [5]: 54%; Activity [16]: Non-Toxic |
| C#CCN(CCOc1ccc2ccc(=O)oc2c1)Cc1ccc(OC)cc1 | 3.51 | 55 | 15.7 |  |
| C#CCN(CCCCOc1ccc2ccc(=O)oc2c1)Cc1ccc(C(C)C)cc1 | 3.5 | 35.4 | 10.1 |  |
| C#CCN(CCOc1ccc2ccc(=O)oc2c1)Cc1ccc(C(C)C)cc1 | 6.96 | 70 | 10.1 |  |
| C#CCN(C)Cc1ccccc1 [PARGYLINE] |  |  |  | Activity [6]: Non-Toxic; Activity [7]: Non-Toxic; Activity [8]: Non-Toxic; Activity [9]: Non-Toxic; Activity [10]: Non-Toxic; Activity [11]: Non-Toxic; Activity [14]: Non-Toxic; Activity [15]: Non-Toxic; Activity [16]: Non-Toxic |
| C[C@]12CC[C@@H]3c4ccc(O)cc4CC[C@H]3[C@@H]1CC[C@@H]2O [ESTRADIOL] |  |  |  | Papp at 16 h [4]: 8 ×10⁻⁶ cm/s |
| C#CCN(CCOc1ccc2ccc(=O)oc2c1)Cc1ccccc1 | 8.3 | 89.5 | 10.8 |  |
| C#CCN(CCCOc1ccc2ccc(=O)oc2c1)Cc1ccc(OC)cc1 | 6.08 | 60 | 9.87 |  |
| C#CCN(CCCOc1ccc2ccc(=O)oc2c1)Cc1cccc(F)c1 | 4.44 | 29.3 | 6.59 |  |
| C#CCN(CCOc1ccc2ccc(=O)oc2c1)Cc1cccc(OC)c1 | 7.01 | 72.1 | 10.3 |  |
| C#CCN(CCOc1ccc2ccc(=O)oc2c1)Cc1ccc(F)c(F)c1 | 9.62 | 40.8 | 4.24 |  |
| C#CCN(CCCCOc1ccc2ccc(=O)oc2c1)Cc1cccc(OC)c1 | 2.34 | 78.6 | 33.6 | inhibition [5]: 38.2% |
| C#CCN(CCOc1ccc2ccc(=O)oc2c1)Cc1cccc(F)c1 | 5.53 | 53.3 | 9.64 |  |
| C#CCN(CCCCOc1ccc2ccc(=O)oc2c1)Cc1cccc(F)c1 | 1.55 | 69.1 | 44.6 |  |
| C#CCN(C)CCOc1ccc2ccc(=O)oc2c1 | 1.1 | 69.9 | 63.4 | inhibition [5]: 36.4% |
| C#CCN(C)CCCOc1ccc2ccc(=O)oc2c1 | 1.08 | 36.9 | 34 | inhibition [5]: 59.3% |
| C#CCN(CCCOc1ccc2ccc(=O)oc2c1)Cc1ccc(C)cc1 | 7.38 | 116 | 15.8 |  |
| C#CCN(CCCOc1ccc2ccc(=O)oc2c1)Cc1cccc(OC)c1 | 4.59 | 22.7 | 4.94 |  |
| C#CCN(CCCOc1ccc2ccc(=O)oc2c1)Cc1ccc(C(C)C)cc1 | 7.58 | 77.4 | 10.2 |  |
